Screening data: PubChem BioAssay, several laboratories
CSN deneddyl inh = inhibitors of human CSN-mediated cullin deneddylation | inhibition, % at 12.5 µM | Purified CSN, SCF-Nedd8-OG deneddylation, fluorescence polarization | AID 651999 | hit rate 0.38% among 360,000;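 active = pattern-corrected inhibition above about 35%, with an unprinted fluorescence ratio check between 0.5 and 1.5, limit read from the data, passing the limit was not always enough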;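 also: 0% = enzyme with substrate and 100% = substrate without enzyme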
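Assay system: HEK293T-derived human Csn5 enzyme; quantity: 0.24 nM enzyme; medium: Tris/NaCl/DTT buffer, pH 7.5; also added: substrate SCFSkp2-Nedd8OG, 10 nM; doses: 12.5 µM compound; schedule: 90 min reaction at room temperature; signal: FP; read-out: % inhibition of substrate cleavage by Csn5; benchmarks: substrate-only high control, full reaction low control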
TPT1 inhibitor = blocks Candida albicans tRNA 2'-phosphotransferase | recombinant caTPT1, FP RNA substrate dephosphorylation | inhibition, % at 5 µM | hit rate 0.81% among 300,000;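 active = inhibition above the mean of all tested compounds plus 3 SD, set per screening campaign, cut at about 24% in these data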;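 also: plate controls were DMSO alone for no effect and ferristatin control at 100 nM for full effect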
HNF4A DNA FP = change in binding of human HNF4 alpha to DNA; activity change, % at 10 µM; HNF4a-FITC DNA binding, fluorescence polarization, 1 h; AID 1224865; hit rate 0.3% among 360,000; in the data active = activity change above about 30%, passing the limit was not always enough
ATG4B inh = blocks human ATG4B protease cleavage of LC3 substrate; inhibition, % at 8.33 µM; Q9Y4P1; ATG4B cleavage of LC3-PLA2, NBD-HPC fluorescence, 1 h; hit rate 0.51% among 340,000; in the data active = inhibition above about 40%
SENP1 inh = inhibitors of human SENP1 SUMO protease catalytic domain. Q9P0U3. recombinant SENP1 catalytic domain, CyPet-SUMO1-YPet FRET cleavage. inhibition, % at 10 µM. hit rate 0.21% among 360,000;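 active = inhibition at least 30% at 10 µM, raw YFP signal under a set limit, fluorescence ratio 0.5 to 1.5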;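 also: 0% = enzyme with DMSO and 100% = no enzyme wells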
Target sequence (Q9P0U3 419-644 limits assumed): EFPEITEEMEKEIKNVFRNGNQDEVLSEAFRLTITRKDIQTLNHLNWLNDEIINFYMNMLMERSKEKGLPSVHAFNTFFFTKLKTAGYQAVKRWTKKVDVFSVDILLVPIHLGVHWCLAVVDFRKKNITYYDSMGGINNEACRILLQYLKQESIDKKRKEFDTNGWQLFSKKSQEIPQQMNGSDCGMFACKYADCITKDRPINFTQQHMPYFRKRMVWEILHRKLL
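Test system: hSENP1 catalytic domain, recombinant; Amount: 20 pM final SENP1 enzyme; Medium: Tris pH 8 buffer plus EDTA, NaCl, BME, BSA, NP40, catalase; Schedule: 50 min enzyme reaction, room temperature, light-protected; Technique: FRET fluorescence in CFP and YFP emission channels; Controls: no-enzyme wells low, DMSO-plus-enzyme wells high control.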
Rpn11 inh = blocks the human proteasome subunit Rpn11. O00487. human 26S proteasome, Ub4-pepOG fluorescence polarization; 20S core pre-blocked with epoxomicin. hit rate 0.59% among 360,000. inhibition, % at 20 µM;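 active = inhibition at 20 µM, scaled to each plate's controls, above about 33%, limit read from the data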
Target sequence (O00487 whole entry, looked up): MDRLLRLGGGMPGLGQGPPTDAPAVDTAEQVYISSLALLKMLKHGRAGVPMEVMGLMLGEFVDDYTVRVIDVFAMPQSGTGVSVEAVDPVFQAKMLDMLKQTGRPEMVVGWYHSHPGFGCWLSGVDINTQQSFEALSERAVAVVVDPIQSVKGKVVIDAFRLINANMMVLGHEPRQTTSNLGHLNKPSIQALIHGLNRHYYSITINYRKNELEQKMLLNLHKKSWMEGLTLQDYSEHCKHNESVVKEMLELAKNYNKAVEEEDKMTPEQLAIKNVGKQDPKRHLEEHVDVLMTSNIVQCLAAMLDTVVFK
ATG4B conf = confirmation of human ATG4B inhibitors. shares compounds with ATG4B inh. ATG4B protease fluorescent substrate cleavage assay. inhibition, % at 8.33 µM. hit rate 92% among 320. AID 504757; in the data active = inhibition above about 39%
PLA2 counter = counter-screen for ATG4B inhibitors: human phospholipase A2; shares compounds with ATG4B inh; purified PLA2, NBD-C6-HPC fluorescence, 45 min; inhibition, % at 8.33 µM; hit rate 66% among 1,600; AID 588402; in the data active = inhibition above about 50%
Target sequence (P04054 whole entry, looked up): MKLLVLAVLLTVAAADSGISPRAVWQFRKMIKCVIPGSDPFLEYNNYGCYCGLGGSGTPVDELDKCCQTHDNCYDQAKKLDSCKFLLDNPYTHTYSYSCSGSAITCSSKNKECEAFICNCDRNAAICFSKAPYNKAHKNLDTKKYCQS
An asterisk follows results filed as active; . = no result shown. Compounds with a hit are over-represented: about 2% of the library has one in this group of screens.

SMILES	CSN deneddyl inh	TPT1 inhibitor	HNF4A DNA FP	ATG4B inh	SENP1 inh	Rpn11 inh	PLA2 counter	others
NC(=O)c1ccc(CSc2nc3ccccc3s2)cc1	-0.2	-2.8	1.6	51.1*	1.8	-2.1	58.5*
NC(=O)COc1ccc(Nc2nnc(-c3ccc(O)cc3)c3ccccc23)cc1	-0.3	-3.8	-2.6	57.0*	1.0	-1.5	68.8*
CCCn1c(NC(=O)c2cccc(S(=O)(=O)N3CCCC3)c2)nc2ccccc21	0.8	2.7	1.1	40.0	-2.0	-8.7	57.4*
CCN(CC)S(=O)(=O)c1ccc(N2CC(C(=O)NCCc3c[nH]c4ccccc34)CC2=O)cc1 (stereo not given)	-1.5	.	4.4	-10.4	1.0	-0.7	.
Cc1ccc(OCC(=O)N/N=C\c2cn(Cc3ccccc3)c3ccccc23)cc1C	-3.7	4.1	1.8	42.7*	0.3	-4.0	10.2
COc1c(Cl)cc(C(=O)Nc2cccnc2)cc1Cl	1.3	.	-0.6	.	2.6	-3.7	.
Cc1c(O)ccc(/C(Cc2ccc3ccccc3n2)=N\O)c1O	-1.4	-3.8	5.1	-12.8	-2.8	-0.9	.
COC(=O)c1ccc(OC(=O)CCS(=O)(=O)c2ccc(C)cc2)cc1	0.9	-1.2	1.0	5.5	2.4	-2.8	.
COc1ccccc1OCC(=O)Nc1cc(S(=O)(=O)N2CCCCC2)ccc1N1CCCCC1	-8.0	0.3	-3.3	41.8*	-13.7	6.8	0.6
CCN(CC)CCCN(Cc1cc2cc3c(cc2[nH]c1=O)OCO3)C(=S)NCc1ccco1	5.4	-0.8	3.3	0.9	-1.5	-2.0	.
CN1CCc2nc3sc(C(=O)C45CC6CC(CC(C6)C4)C5)c(N)c3cc2C1	-9.6	14.0	28.3	45.3*	-20.0	33.4	-3.9
c1ccc(-c2ccc(C(c3ccccc3)n3ccnc3)cc2)cc1 (stereo not given)	2.0	5.1	3.1	40.6*	3.1	-1.3	45.3	ATG4B conf=63.2*
CC(C)(C)C(=O)CSc1ncnc2sc3c(c12)CCC3	3.7	1.6	3.3	.	-6.9	5.9	20.5
O=C(c1ccc(Cl)cc1)c1oc2ccccc2c1CS(=O)c1ccccc1 (stereo not given)	-4.5	-4.6	1.4	53.7*	4.1	2.4	58.9*
O=C(C1=C(c2ccccc2)C(=O)c2ccccc2C1=O)c1ccccc1	0.8	.	3.3	45.5*	0.3	5.9	51.3*
CCSc1nnc(NC(=O)C2CCCN(C(=O)c3ccc(Cl)cc3)C2)s1 (stereo not given)	-1.3	.	-1.6	.	1.6	2.3	.
CC(=O)c1c(C)n(-c2ccccc2)c2ccc(OCC(N)=O)cc12	-5.8	5.1	-4.2	46.8*	-1.3	3.2	52.1*
Cc1ccccc1C(=O)Nc1sc2c(c1C(=O)O)CCC2	2.6	2.8	0.6	52.5*	1.7	9.1	49.4
Cc1noc(C)c1C(=O)OCC(=O)c1c[nH]c2ccccc12	3.7	3.8	5.4	4.2	-1.1	7.2	.
CNS(=O)(=O)c1cc(-c2nnc(Nc3ccc(CC(N)=O)cc3)c3ccccc23)ccc1C	0.4	-4.7	0.9	90.6*	-2.0	3.3	90.5*
CCCCC(=O)Nc1ccc(C(N)=O)cc1	10.8	-2.1	1.8	-7.1	1.3	0.5	.
CCCCCn1c(NC(=O)c2ccco2)c(S(=O)(=O)c2ccc(C)cc2)c2nc3ccccc3nc21	8.4	4.6	3.4	23.1	-23.1	19.1	.
O=C(NCCCSc1ccccc1)c1cc(Cl)ccc1O	0.1	.	-2.6	-1.1	0.3	-7.2	.
O=C(O/N=C1\CCCc2ccccc21)c1cccc(Cl)c1	3.3	0.9	-0.8	32.2	2.7	-8.9	.
Cc1cc([N+](=O)[O-])nn1CCCC(=O)Nc1cc(Oc2ccccc2)cc([N+](=O)[O-])c1	-2.5	0.2	2.9	54.5*	2.4	-4.9	58.1*
SMILES	CSN deneddyl inh	TPT1 inhibitor	HNF4A DNA FP	ATG4B inh	SENP1 inh	Rpn11 inh	PLA2 counter	others
Cc1cccc(OCC(=O)Nc2ccccc2-c2ccccc2)c1	-1.5	0.5	2.4	45.1*	0.2	-11.8	43.6	ATG4B conf=63.9*
O=c1[nH]cnc2c1nnn2C1OC(CO)C(O)C1O (stereo not given)	2.1	.	2.6	.	3.2	-5.0	.
O=C1NC(=O)/C(=C/c2ccccc2Oc2ccc(Cl)cc2)S1	2.6	-1.7	0.9	48.5*	-0.6	1.0	26.9	ATG4B conf=58.9*
O=[N+]([O-])c1cccnc1N1CCCCC1	5.3	-0.2	2.7	-1.0	5.0	0.0	.
Cc1sc(NC(=O)c2c(F)cccc2F)nc1-c1ccccc1	0.4	2.2	1.5	53.4*	0.2	-5.6	66.8*
c1ccc(C2=NN(c3ccccc3)CC2)cc1	6.5	2.1	-0.5	-4.9	-133.2	-0.8	.
O=[N+]([O-])c1cccc(S(=O)(=O)Nc2nc3ccccc3nc2Nc2cccc(S(=O)(=O)N3CCCCC3)c2)c1	5.3	.	-5.7	46.0*	1.3	17.6	49.7
CCCn1cc([C@@H]2C[C@H]3CN(Cc4cccc(Cl)c4)C(=O)[C@]34CCCN24)c(C)n1	2.7	3.3	-0.7	-3.9	0.1	13.3	.
CCCNC(=S)N1CCN(c2nc(C)nc3sc4c(c23)CCCC4)CC1	-8.2	-1.0	-0.2	48.5*	0.8	-7.9	77.8*
Cc1ccc(S(=O)(=O)Nc2nc3ccccc3nc2N2CCN(c3ccccc3F)CC2)cc1	3.2	-2.9	3.7	61.2*	-5.3	9.9	69.2*
COc1ccccc1-c1cnc(C(O)c2ccc(F)cc2C)[nH]1 (stereo not given)	-1.7	.	-2.9	.	0.7	-0.7	.
COc1ccc2cc(C3=CCCC3(C)C(=O)O)ccc2c1 (stereo not given)	-2.6	.	1.0	-2.6	0.5	-2.6	.
Oc1c(Br)cc(Br)c(/C=N/n2c(-c3ccccc3)n[nH]c2=S)c1Br	8.5	-1.1	-6.7	44.1*	14.0	3.7	8.9	ATG4B conf=51.6*
